Tests used:
[1] = tested on: HCC1954; experiment: Antiproliferative activity against human HCC1954 cells assessed as growth inhibition after 48 hrs by PrestoBlue dye based fluorescence assay; format: functional, cell-based; conditions: HCC1954, 48 h
[2] = tested on: VCaP; experiment: Antiproliferative activity against human VCap cells assessed as growth inhibition after 48 hrs by PrestoBlue dye based fluorescence assay; format: functional, cell-based
[3] = Tmax in C57BL/6 mouse at 10 mg/kg, sc by LC-MS analysis; format: ADME, organism-based; conditions: in vivo
In short: (§1)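 Mice individually weighed, then given a single SC dose of 10 mg/kg. Blood taken by retro-orbital bleeding at set time points. Plasma levels measured by triple-quadrupole LC/MS; plasma half-life derived from these levels.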

[4] = Cmax in C57BL/6 mouse at 10 mg/kg, sc by LC-MS analysis; format: ADME, organism-based; design: route subcutaneous, dose 10 mg/kg; conditions: in vivo; in short: as §1
[5] = Drug level in C57BL/6 mouse plasma at 10 mg/kg, sc after 30 mins by LC-MS analysis; format: ADME, organism-based; conditions: in vivo, 0.5 h; in short: as §1
[6] = tested on: T47D; experiment: Antiproliferative activity against human T47D cells assessed as growth inhibition after 48 hrs by PrestoBlue dye based fluorescence assay; format: functional, cell-based
[7] = tested on: HepG2; experiment: Antiproliferative activity against human HepG2 cells assessed as growth inhibition after 48 hrs by PrestoBlue dye based fluorescence assay; format: functional, cell-based; conditions: HepG2, 48 h

For `CCCCCCCCCCCCCCCCS[C@H]1C[C@@H](C(=O)NCC(c2ccccc2)c2ccccc2)N(C(=O)[C@@H](NC(=O)[C@H](C)NC)C(C)(C)C)C1`, the EC50 [1] was 17.5 µM and the EC50 [2] was 8.9 µM.

`CCCCCCCCCCCCCCCc1cccc(O[C@H]2C[C@@H](C(=O)NC(c3ccccc3)c3ccccc3)N(C(=O)[C@@H](NC(=O)[C@H](C)NC)C(C)(C)C)C2)c1` showed a Tmax [3] of 15.5 h, a Cmax [4] of 3970.8 nM and a Cp [5] of 1985.4 nM.

With `CCCCCCCCCCCCCCCc1cccc(O[C@H]2C[C@@H](C(=O)NCC(c3ccccc3)c3ccccc3)N(C(=O)[C@@H](NC(=O)[C@H](C)NC)C(C)(C)C)C2)c1` the EC50 [6] was 9 µM and the EC50 [7] was 5.4 µM.

Reference: ChEMBL document CHEMBL4699443, “Position of lipidation influences anticancer activity of Smac analogs” (Bioorg Med Chem Lett, 2019)
